Experiments:
[1] = target: T1, Ecdysone receptor (Bombyx mori) (UniProt P49881); test: Ratio of maximum level of gene expression (ecdysone receptor and beta-galactosidase receptor) of compound to maximum level of gene expression with GSTM-E expressed as RMFI; format: functional
T1 sequence (whole entry): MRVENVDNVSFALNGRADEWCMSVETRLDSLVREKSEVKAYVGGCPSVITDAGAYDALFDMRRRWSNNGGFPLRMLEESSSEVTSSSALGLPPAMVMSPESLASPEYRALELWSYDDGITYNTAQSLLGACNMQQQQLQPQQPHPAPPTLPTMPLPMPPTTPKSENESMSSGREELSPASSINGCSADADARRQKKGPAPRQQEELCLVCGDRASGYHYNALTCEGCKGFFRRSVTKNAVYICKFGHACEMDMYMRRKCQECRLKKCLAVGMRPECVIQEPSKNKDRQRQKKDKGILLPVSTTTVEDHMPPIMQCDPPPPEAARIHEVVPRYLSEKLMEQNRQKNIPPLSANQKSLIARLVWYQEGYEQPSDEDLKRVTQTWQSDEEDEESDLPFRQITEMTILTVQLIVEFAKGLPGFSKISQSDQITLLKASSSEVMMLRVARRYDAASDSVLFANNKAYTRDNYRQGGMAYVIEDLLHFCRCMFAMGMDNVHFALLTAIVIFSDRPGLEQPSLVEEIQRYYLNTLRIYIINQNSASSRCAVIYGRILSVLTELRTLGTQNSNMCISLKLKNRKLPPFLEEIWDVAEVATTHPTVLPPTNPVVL
How it was run: (§1)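 HEK-293 clone Z3 stably expressing BmEcR with a β-galactosidase reporter, selected with G418 (450) and puromycin (100 ng/mL). Cells seeded at 2.5 × 10⁴ cells/mL and held 24 h at 37 °C in 5% CO₂. Ligands came from 10 mM DMSO stocks diluted […] in medium, with final DMSO 0.03%. Bioluminescent β-gal read at 48 h, room temperature. Fold induction is treated RLU over DMSO RLU. EC50 is the dose giving 50% of maximum transactivation. RMFI is maximum expression relative to that of the standard agonist control.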

Ecdysone receptor [2] = target: T2, Ecdysone receptor (Bombyx mori, UniProt P49881); test: Dose affording 50% of maximum transactivation for ecdysone receptor from Bombyx mori (BmEcR) and a beta-galactosidase reporter gene in HEK293 cell-line; format: functional, cell-based; how it was run: as §1
T2 sequence (P49881 whole entry): T1 sequence (whole entry)

Ecdysone receptor [3] = target: T3, Ecdysone receptor (Choristoneura fumiferana, UniProt O77240); test: Dose affording 50% of maximum transactivation for ecdysone receptor from Choristoneura fumiferana (CfEcR) and a luciferase reporter gene in CHO cells; format: functional, cell-based
T3 sequence (O77240 whole entry): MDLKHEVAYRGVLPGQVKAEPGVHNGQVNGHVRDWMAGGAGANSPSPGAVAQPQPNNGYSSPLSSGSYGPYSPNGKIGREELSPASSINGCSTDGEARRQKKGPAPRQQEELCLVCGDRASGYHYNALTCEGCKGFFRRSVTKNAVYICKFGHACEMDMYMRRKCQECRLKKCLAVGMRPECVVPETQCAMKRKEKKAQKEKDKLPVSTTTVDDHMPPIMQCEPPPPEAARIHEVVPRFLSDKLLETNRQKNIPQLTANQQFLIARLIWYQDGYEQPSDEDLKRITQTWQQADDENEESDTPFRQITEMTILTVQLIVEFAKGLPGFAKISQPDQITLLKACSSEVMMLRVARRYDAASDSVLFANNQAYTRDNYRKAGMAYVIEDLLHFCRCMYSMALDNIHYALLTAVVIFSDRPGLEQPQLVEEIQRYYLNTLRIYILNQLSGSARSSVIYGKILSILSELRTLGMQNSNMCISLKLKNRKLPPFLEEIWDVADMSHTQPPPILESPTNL
How it was run: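 CHO cells stably carrying GAL4 DBD(1-147)-CfEcR(DEF) and VP16-bRXR-LmUSP chimera cassettes (Zeocin selection), plus GAL4 RE-luciferase reporter (clone 27-63, hygromycin). Cells plated at 2.5 × 10⁴ cells mL⁻¹. DMSO ligand stocks diluted 300-fold; 8 concentrations, 33 to 0.01. Luciferase read 48 h after treatment. Value is the dose giving 50% of maximum transactivation.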

[4] = target: T4, Ecdysone receptor (Choristoneura fumiferana) (UniProt O77240); test: Ratio of maximum level of gene expression (ecdysone receptor and luciferase gene) of compound to maximum level of gene expression with GSTM-E expressed as RMFI; format: functional
T4 sequence (whole entry): T3 sequence (O77240 whole entry)
How it was run: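 CHO clone 27-63 stably carries GAL4 DBD–CfEcR(DEF) plus VP16–RXR/LmUSP chimera, selected with Zeocin. A GAL4-RE luciferase reporter was added and selected with hygromycin. Cells plated at 2.5 × 10⁴ cells/mL. DMSO ligand stocks diluted 300-fold, tested at 8 concentrations from 33 to 0.01. Luciferase measured 48 h after treatment. RMFI is maximum expression relative to that of the standard agonist control.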

SMILES | Ratio [1] | EC50 (Ecdysone receptor [2]) | EC50 (Ecdysone receptor [3]) | Ratio [4]
Cc1cc(C)cc(C(=O)C2(NC(=O)c3ccc4c(c3C)OCO4)CCCCC2)c1 | 0.81 | 3680 nM | 3.22 µM | 0.91
COc1cccc(C(=O)NC2(C(=O)c3cc(C)cc(C)c3)CCCCCC2)c1C | 0.69 | 1610 nM | 2.97 µM | 0.88
COc1ccccc1C(=O)C1(NC(=O)c2cccc(OC)c2C)CCCCCC1 | 0.78 | 1940 nM | 3.36 µM | 0.66
COc1cccc(C(=O)NC2(C(=O)c3cc(C)cc(C)c3)CCSCC2)c1C | 0.98 | 1600 nM | 1.8 µM | 0.85
CCc1ccc(C(=O)NC2(C(=O)c3cc(C)cc(C)c3)CCCCC2)cc1 | 0.63 | 1510 nM | – | –
COc1cccc(C(=O)NN(C(=O)c2cc(C)cc(C)c2)C(C)(C)C)c1C [METHOXYFENOZIDE] | 1.03 | 100 nM | 0.28 µM | 1.02
CCc1c(OC)cccc1C(=O)NN(C(=O)c1cc(C)cc(C)c1)C(C)(C)C | 1 | 250 nM | 0.41 µM | 1
COc1cccc(C(=O)NC2(C(=O)c3cc(C)cc(C)c3)CCOCC2)c1C | 0.18 | 10000 nM | 10 µM | 0.96
CCC(CC)(NC(=O)c1cccc(OC)c1C)C(=O)c1cc(C)cc(C)c1 | 0.61 | 4530 nM | 6.23 µM | 0.54
COc1cccc(C(=O)NC2(C(=O)c3cc(C)cc(C)c3)CCS(=O)(=O)CC2)c1C | 0.1 | 15000 nM | 30 µM | 0.04
COc1ccccc1C(=O)C1(NC(=O)c2cccc(OC)c2C)CCCCC1 | 0.84 | 980 nM | 1.03 µM | 0.71
COc1cccc(C(=O)NC2(C(=O)c3cc(C)cc(C)c3)CC2)c1C | 0.22 | 20400 nM | 33.3 µM | 0.09
COc1cccc(C(=O)NC2(C(=O)c3cc(C)cc(C)c3)CCC2)c1C | 0.69 | 8520 nM | 10 µM | 0.89
COc1ccccc1C(=O)C1(NC(=O)c2cccc(OC)c2C)CCCC1 | 0.7 | 5160 nM | 6.61 µM | 0.67
COc1cccc(C(=O)NC(C)(C)C(=O)c2cc(C)cc(C)c2)c1C | 0.17 | 10000 nM | 41.9 µM | 0.29
CCc1c(OC)cccc1C(=O)NC1(C(=O)c2cc(C)cc(C)c2)CCCCC1 | 0.85 | 1810 nM | 1.25 µM | 0.89
COc1cccc(C(=O)NC2(C(=O)c3cc(C)cc(C)c3)CCCC2)c1C | 0.85 | 1870 nM | 1.91 µM | 0.86
CCc1c(C(=O)NC2(C(=O)c3cc(C)cc(C)c3)CCCCC2)ccc2c1OCCO2 | 0.89 | 740 nM | 0.39 µM | 0.91
COc1cccc(C(=O)NC2(C(=O)c3cc(C)cc(C)c3)CCCCC2)c1C | 0.99 | 1410 nM | 1.11 µM | 0.96
